# Assay results gathered from unrelated publications.
# Lines come from different studies, so protocols differ.
# CA9: Carbonic anhydrase 9 (CA9, Homo sapiens, UniProt Q16790)
# gyrB: DNA gyrase subunit B (gyrB, Escherichia coli, UniProt P0AES6)
# Melanocortin receptor 5: Melanocortin receptor 5 (Mus musculus, UniProt P41149)
# PKN1: Serine/threonine-protein kinase N1 (PKN1, Homo sapiens, UniProt Q16512)
# Adora1: Adenosine receptor A1 (Adora1, Rattus norvegicus, UniProt P25099)
SMILES,target,assay,conditions,endpoint,value
NS(=O)(=O)c1cc(CNC(=O)N(Cc2ccc(O)cc2)CC2CC2)ccc1F,CA9,"enzyme activity, inhibitor",,IC50,1200 nM
O=C(O)c1cccc(NC(=O)c2cc3ccccc3[nH]c2=O)c1,gyrB,"binding, ITC",,Kd,7000 nM
NS(=O)(=O)c1ccc(NC(=O)C(Cc2c[nH]c3ccccc23)NC(=O)c2cccs2)cc1 (stereo not shown),CA9,"enzyme activity, inhibitor",,IC50,37.2 nM
CSCC[C@H](N)C(=O)NCC(=O)N[C@@H](Cc1c[nH]cn1)C(=O)N[C@@H](Cc1ccccc1)C(=O)N[C@@H](CCCNC(=N)N)C(=O)N[C@@H](Cc1c[nH]c2ccccc12)C(=O)N[C@@H](CC(=O)O)C(=O)N[C@@H](CCCNC(=N)N)C(=O)N[C@@H](Cc1ccccc1)C(=O)NCC(=O)O,Melanocortin receptor 5,"reporter gene, agonist",,EC50,94 nM
Cc1ccc(S(N)(=O)=O)c(C(=O)Nc2ccc(NC(=O)NCC3CCCO3)cc2)c1 (stereo not shown),CA9,"enzyme activity, inhibitor",,IC50,7880 nM
COc1ccc(-c2nsc(NC(=O)[C@@H]3C[C@H]3C)c2C)cc1,"Metabotropic glutamate receptor 1 (GRM1, Homo sapiens, UniProt Q13255)","calcium signal, agonist",,EC50,> 25000 nM
CSCC[C@H](NC(=O)[C@@H](N)Cc1ccc(O)cc1)C(=O)N[C@@H](Cc1c[nH]cn1)C(=O)N[C@@H](Cc1ccccc1)C(=O)N[C@@H](CCCNC(=N)N)C(=O)N[C@@H](Cc1c[nH]c2ccccc12)C(=O)N[C@@H](Cc1ccccc1)C(=O)O,Melanocortin receptor 5,"reporter gene, agonist",,EC50,1100 nM
Cc1cccnc1C(=O)Nc1ccc(N2C(=O)c3ccccc3C2=O)c(Cl)c1,"Metabotropic glutamate receptor 4 (GRM4, Homo sapiens, UniProt Q14833)","calcium signal, agonist",,EC50,> 10000 nM
CCCCNc1ncc2c(-c3ccc(CN4CCN(C)CC4)cc3)cn([C@H]3CC[C@H](O)CC3)c2n1,PKN1,"enzyme activity, inhibitor",,IC50,53 nM
CCCC(C)N1CCCn2c1nc1c2c(=O)n(C)c(=O)n1C (stereo not shown),Adora1,"ligand displacement, radioligand",cell membranes,Ki,> 25000 nM
CNC(=O)c1cccc2oc(C(=O)NC3CCCN(CC(=O)Nc4ccc(S(N)(=O)=O)cc4)C3)cc12 (stereo not shown),CA9,"enzyme activity, inhibitor",,IC50,70.8 nM
C=CCN1CCCn2c1nc1c2c(=O)n(C)c(=O)n1C,Adora1,"ligand displacement, radioligand",cell membranes,Ki,4400 nM
CCCN1CCN(c2ccc(-c3cncc(Cl)c3N3CCC4(CCNC4=O)CC3)cc2)CC1,"NUAK family SNF1-like kinase 2 (NUAK2, Homo sapiens, UniProt Q9H093)",cell-free assay,lysate,Kd,23300 nM
CCCN1CCCn2c1nc1c2c(=O)n(C)c(=O)n1C,Adora1,"ligand displacement, radioligand",cell membranes,Ki,3870 nM
CCCC[C@H](NC(=O)[C@@H](NC(=O)[C@@H](N)Cc1ccc(O)cc1)C(C)C)C(=O)NCC(=O)N[C@@H](Cc1c[nH]cn1)C(=O)N[C@@H](Cc1ccccc1)C(=O)N[C@@H](CCCNC(=N)N)C(=O)N[C@H](Cc1c[nH]c2ccccc12)C(=O)N[C@@H](CC(=O)O)C(=O)N[C@@H](CCCNC(=N)N)C(=O)N[C@@H](Cc1ccccc1)C(=O)NCC(=O)O,Melanocortin receptor 5,"reporter gene, agonist",,EC50,10 nM
Cc1cc(C)cc(C(=O)N2CCCC(C(=O)N(C)C(C)c3ccc(S(N)(=O)=O)cc3)C2)c1 (stereo not shown),CA9,"enzyme activity, inhibitor",,IC50,60 nM
N=C(N)NCCC[C@H](N)C(=O)N[C@@H](Cc1ccccc1)C(=O)NCC(=O)O,Melanocortin receptor 5,"reporter gene, agonist",,EC50,> 100000 nM
CC(OC(=O)C1(Cc2ccc(Cl)cc2)CC1)C(=O)Nc1cccc(S(N)(=O)=O)c1 (stereo not shown),CA9,"enzyme activity, inhibitor",,IC50,38 nM
CN1CCCn2c1nc1c2c(=O)n(C)c(=O)n1C,Adora1,"ligand displacement, radioligand",cell membranes,Ki,> 25000 nM
CSCC[C@H](NC(=O)[C@@H](NC(=O)[C@@H](N)Cc1ccc(O)cc1)C(C)C)C(=O)NCC(=O)N[C@@H](Cc1c[nH]cn1)C(=O)N[C@@H](Cc1ccccc1)C(=O)N[C@@H](CCCNC(=N)N)C(=O)N[C@@H](Cc1c[nH]c2ccccc12)C(=O)O,Melanocortin receptor 5,"reporter gene, agonist",,EC50,710 nM
CN(c1ccccc1CNc1nc(Nc2ccc3c(c2)CC(=O)N3)ncc1C(F)(F)F)S(C)(=O)=O,PKN1,"enzyme activity, inhibitor",,IC50,129 nM
Cc1cc(C(=O)N2CCOCC2CC(=O)c2cccs2)ccc1S(N)(=O)=O (stereo not shown),CA9,"enzyme activity, inhibitor",,IC50,82 nM
Cc1cnc(-c2ccc(-c3ccc(NC(=O)Nc4c(F)cc(F)cc4F)cc3F)c3c2C(=O)NC3)[nH]1,"Tyrosine-protein kinase HCK (HCK, Homo sapiens, UniProt P08631)","binding, competition with immobilised ligand",,Kd,18 nM
NS(=O)(=O)c1ccc(C(=O)N2CCCC(CNc3ccc(Cl)cc3)C2)cc1Cl (stereo not shown),CA9,"enzyme activity, inhibitor",,IC50,206 nM
CNc1cccc2cc(C(=O)Nc3ccc(CC(=O)O)cc3)c(=O)[nH]c12,gyrB,"binding, ITC",,Kd,4.7 nM
CSCC[C@H](NC(=O)[C@@H](N)C(C)C)C(=O)NCC(=O)N[C@@H](Cc1c[nH]cn1)C(=O)N[C@@H](Cc1ccccc1)C(=O)N[C@@H](CCCNC(=N)N)C(=O)N[C@@H](Cc1c[nH]c2ccccc12)C(=O)N[C@@H](CC(=O)O)C(=O)N[C@@H](CCCNC(=N)N)C(=O)N[C@@H](Cc1ccccc1)C(=O)NCC(=O)O,Melanocortin receptor 5,"reporter gene, agonist",,EC50,81 nM
CNc1cccc2cc(C(=O)Nc3cccc(C(=O)O)c3)c(=O)[nH]c12,gyrB,"binding, ITC",,Kd,23 nM
CSCC[C@H](NC(=O)[C@@H](NC(=O)[C@@H](N)Cc1ccc(O)cc1)C(C)C)C(=O)NCC(=O)N[C@@H](Cc1c[nH]cn1)C(=O)N[C@@H](Cc1ccccc1)C(=O)N[C@@H](CCCNC(=N)N)C(=O)N[C@@H](Cc1c[nH]c2ccccc12)C(=O)N[C@@H](CC(=O)O)C(=O)N[C@@H](CCCNC(=N)N)C(=O)N[C@@H](Cc1ccccc1)C(=O)O,Melanocortin receptor 5,"reporter gene, agonist",,EC50,130 nM
